Reference: ChEMBL document CHEMBL1128396, “Synthesis and biological evaluation of a series of new parenteral optically active 3-[[(N-alkylpyridinium-4'-yl)thio]methyl]-2-oxaisocephems” (1995)
Values after ≈ are worked out from the molar mass of the structure shown.

Legend:
Assay type in all cases: functional
[1] = test system: Staphylococcus epidermidis; experiment: Antibacterial activity was determined against Staphylococcus epidermidis ATCC 12228 (Gram-positive)
Outline: (§1)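 2-fold agar dilution on Müller-Hinton agar. Overnight broth cultures were diluted to about 10^6 CFU/mL, and 10^4 CFU/spot was applied to plates with graded drug concentrations. Plates were incubated 18 h at 37 °C.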

Escherichia coli = experiment: Antibacterial activity was determined against Escherichia coli NIHJ JC-2 (Gram-negative); outline: as §1
Klebsiella pneumoniae = experiment: Antibacterial activity was determined against Klebsiella pneumoniae NCTC 9632 (Gram-negative); outline: as §1
Pseudomonas aeruginosa = experiment: Antibacterial activity was determined against Pseudomonas aeruginosa ATCC 10145 (Gram-negative); outline: as §1
Staphylococcus aureus [2] = experiment: Antibacterial activity was determined against Methicillin-resistant Staphylococcus aureus (MRSA) 5038 (Gram-positive)
Serratia marcescens = experiment: Antibacterial activity was determined against Serratia marcescens ATCC 12648 (Gram-negative); outline: as §1
Enterococcus faecalis [3] = experiment: Antibacterial activity was determined against Enterococcus faecalis ATCC 21212 (Gram-positive); outline: as §1
Staphylococcus aureus [4] = experiment: Antibacterial activity was determined against Staphylococcus aureus FDA 209P (Gram-positive); outline: as §1
Mus musculus [5] = experiment: Antibacterial activity was determined against Staphylococcus aureus Smith at a challenge dose of 1.32*10e7 (cells/mouse) (sc) administered
Outline: (§2)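 Cultures were grown overnight at 37 °C in tryptic soy broth (S. aureus, MRSA, E. faecalis) or Müller-Hinton broth (E. coli, S. pneumoniae). Graded doses were given subcutaneously 1 h post-infection. ED50 was calculated by probit from day-7 survival, with 95% confidence limits.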

Mus musculus [6] = experiment: Antibacterial activity was determined against Escherichia coli 29 at a challenge dose of 1.35*10e6 (cells/mouse) administered subcutaneously; settings: sc; outline: as §2
Mus musculus [7] = experiment: Antibacterial activity was determined against MRSA 5129 at a challenge dose of 1.38*10e8 (cells/mouse) administered subcutaneously; settings: sc
Outline: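 Male ICR mice (~20 g, 10 per dose group) were challenged intraperitoneally with 0.5 mL of about 10-100 times the LD50. Inoculum was an overnight 37 °C tryptic soy broth culture suspended in fresh broth with 5% gastric mucin. Various subcutaneous doses were given 1 h post-infection. Survivors were counted on day 7, and ED50 with 95% confidence limits was derived by probit.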

Mus musculus [8] = experiment: Antibacterial activity was determined against MRSA 5038 at a challenge dose of 1.00*10e7 (cells/mouse) administered subcutaneously; settings: sc; outline: as §2
Staphylococcus aureus [9] = experiment: […] was determined against MRSA 5129
Mus musculus [10] = experiment: Antibacterial activity was determined against Staphylococcus aureus Smith at a challenge dose of 1.32*10e7 (cells/mouse) administered subcutaneously; settings: sc; outline: as §2
Staphylococcus aureus [11] = experiment: […] was determined against MRSA 5120
Staphylococcus aureus [12] = experiment: In vitro antibacterial activity against clinical isolates methicillin-resistant Staphylococcus aureus was determined
Outline: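 2-fold agar dilution on Müller-Hinton agar. Overnight broth cultures were diluted to about 10^6 CFU/mL, and 10^4 CFU/spot was applied to plates with graded drug concentrations.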

Mus musculus [13] = experiment: Antibacterial activity was determined against MRSA 5120 at a challenge dose of 7.6*10e7 (cells/mouse) administered subcutaneously; settings: sc; outline: as §2
Mus musculus [14] = experiment: Antibacterial activity was determined against Streptococcus pneumoniae C 0096 at a challenge dose of 1.60*10e2 (cells/mouse) administered subcutaneously; settings: sc; outline: as §2
Enterococcus faecalis [15] = experiment: In vitro antibacterial activity against clinical isolates Enterococcus faecalis was determined; outline: as §1
Mus musculus [16] = experiment: Antibacterial activity was determined against Enterococcus faecalis C 0063 at a challenge dose of 7.00*10e7 (cells/mouse) administered subcutaneously; settings: sc; outline: as §2
Streptococcus pneumoniae = experiment: In vitro antibacterial activity against clinical isolates Ampicillin-insensitive Streptococcus pneumoniae was determined; outline: as §1

| SMILES | MIC [1] [µg/mL] | MIC (Escherichia coli) [µg/mL] | MIC (Klebsiella pneumoniae) [µg/mL] | MIC (Pseudomonas aeruginosa) [µg/mL] | MIC (Staphylococcus aureus [2]) [µg/mL] | MIC (Serratia marcescens) [µg/mL] | MIC (Enterococcus faecalis [3]) [µg/mL] | MIC (Staphylococcus aureus [4]) [µg/mL] | also measured |
| --- | --- | --- | --- | --- | --- | --- | --- | --- | --- |
| CC(C)(C)NC(=O)C[n+]1ccc(SCC2=C(C(=O)O)N3C(=O)[C@@H](NC(=O)/C(=N\OC4CCCC4)c4csc(N)n4)[C@H]3CO2)cc1.O=S(=O)([O-])O | 0.39 | 1.56 | 1.56 | 25 | 12.5 | 3.13 | 1.56 | 0.2 |  |
| Nc1nc(/C(=N/OC2CCCC2)C(=O)N[C@@H]2C(=O)N3C(C(=O)O)=C(CSc4cc[n+](CC(=O)c5ccccc5)cc4)OC[C@H]23)cs1.O=S(=O)([O-])O | 0.39 | 1.56 | 1.56 | 25 | 12.5 | 3.13 | 1.56 | 0.2 |  |
| C[n+]1ccc(SCC2=C(C(=O)O)N3C(=O)[C@@H](NC(=O)/C(=N\OC4CCCC4)c4csc(N)n4)[C@H]3CO2)cc1.O=S(=O)([O-])O | 0.05 | 0.39 | 0.2 | 6.25 | 3.13 | 1.56 | 1.56 | 0.05 | ED50 (Mus musculus [5]): 0.08 mg/kg; ED50 (Mus musculus [6]): 0.09 mg/kg; ED50 (Mus musculus [7]): 3.91 mg/kg; ED50 (Mus musculus [8]): 3.4 mg/kg; MIC (Staphylococcus aureus [9]): 6.25 µg/mL |
| Nc1nc(/C(=N/OC2CCCC2)C(=O)N[C@@H]2C(=O)N3C(C(=O)O)=C(CSc4cc[n+](CC(=O)N5CCC(O)CC5)cc4)OC[C@H]23)cs1.O=S(=O)([O-])O | 0.39 | 1.56 | 0.78 | 12.5 | 25 | 3.13 | 3.13 | 0.2 |  |
| C=CC[n+]1ccc(SCC2=C(C(=O)O)N3C(=O)[C@@H](NC(=O)/C(=N\OC4CCCC4)c4csc(N)n4)[C@H]3CO2)cc1.O=S(=O)([O-])O | 0.05 | 0.39 | 0.39 | 6.25 | 6.25 | 1.56 | 0.78 | 0.1 |  |
| CN[C@H](CC(C)C)C(=O)N[C@H]1C(=O)N[C@@H](CC(N)=O)C(=O)N[C@H]2C(=O)N[C@H]3C(=O)N[C@H](C(=O)N[C@H](C(=O)O)c4cc(O)cc(O)c4-c4cc3ccc4O)[C@H](O)c3ccc(c(Cl)c3)Oc3cc2cc(c3O[C@@H]2O[C@H](CO)[C@@H](O)[C@H](O)[C@H]2O[C@H]2C[C@](C)(N)[C@H](O)[C@H](C)O2)Oc2ccc(cc2Cl)[C@H]1O [VANCOMYCIN] | 3.13 (≈ 2.16 µM) | > 100 | > 100 | > 100 | 0.78 (≈ 0.538 µM) | > 100 | 0.78 (≈ 0.538 µM) | 0.78 (≈ 0.538 µM) | ED50 (Mus musculus [7]): 18.7 mg/kg; ED50 (Mus musculus [8]): 2.7 mg/kg; ED50 (Mus musculus [10]): 3.74 mg/kg; MIC (Staphylococcus aureus [9]): 0.78 µg/mL (≈ 0.538 µM); MIC (Staphylococcus aureus [11]): 0.78 µg/mL (≈ 0.538 µM); MIC50 (Staphylococcus aureus [12]): 1.56 µg/mL (≈ 1.08 µM); MIC80 (Staphylococcus aureus [12]): 1.56 µg/mL (≈ 1.08 µM); MIC90 (Staphylococcus aureus [12]): 1.56 µg/mL (≈ 1.08 µM); ED50 (Mus musculus [13]): 11.5 mg/kg |
| CCC(=O)C[n+]1ccc(SCC2=C(C(=O)O)N3C(=O)[C@@H](NC(=O)/C(=N\OC4CCCC4)c4csc(N)n4)[C@H]3CO2)cc1.O=S(=O)([O-])O | 0.2 | 0.39 | 0.39 | 6.25 | 6.25 | 1.56 | 1.56 | 0.2 | ED50 (Mus musculus [6]): 0.15 mg/kg; ED50 (Mus musculus [14]): 0.56 mg/kg; MIC50 (Enterococcus faecalis [15]): 3.13 µg/mL; MIC80 (Enterococcus faecalis [15]): 3.13 µg/mL; MIC90 (Enterococcus faecalis [15]): 6.25 µg/mL; ED50 (Mus musculus [16]): 5.23 mg/kg; ED50 (Mus musculus [10]): 0.22 mg/kg; MIC (Staphylococcus aureus [11]): 6.25 µg/mL; MIC50 (Staphylococcus aureus [12]): 6.25 µg/mL; MIC80 (Staphylococcus aureus [12]): 6.25 µg/mL; MIC90 (Staphylococcus aureus [12]): 6.25 µg/mL; ED50 (Mus musculus [13]): 1 mg/kg; MIC50 (Streptococcus pneumoniae): 0.025 µg/mL; MIC80 (Streptococcus pneumoniae): 0.05 µg/mL; MIC90 (Streptococcus pneumoniae): 0.05 µg/mL |
| CN(C)C(=O)C[n+]1ccc(SCC2=C(C(=O)O)N3C(=O)[C@@H](NC(=O)/C(=N\OC4CCCC4)c4csc(N)n4)[C@H]3CO2)cc1.O=S(=O)([O-])O | 0.39 | 0.78 | 0.78 | 12.5 | 12.5 | 1.56 | 1.56 | 0.2 |  |
| NC(=O)C[n+]1ccc(SCC2=C(C(=O)O)N3C(=O)[C@@H](NC(=O)/C(=N\OC4CCCC4)c4csc(N)n4)[C@H]3CO2)cc1.O=S(=O)([O-])O | 0.05 | 0.2 | 0.2 | 3.13 | 6.25 | 1.56 | 1.56 | 0.1 |  |
